The whole screen tested about 300,000 compounds, of which about 4,400 (1.5%) were called active.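 The calls were made as follows: active = mean inhibition across valid replicates above about 55% (limit read from the data); inconclusive = mean below that limit but half or more replicates reach it; inactive = mean below it, under half of replicates reach it.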 The sample as a whole holds a higher share of actives than the screen did.

The assay in a line: Trypanosoma cruzi replication blockers in host cells – luminescence, NIH3T3 host cells, primary screen (AID 1885).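 Also: signal also drops with host cell toxicity which is not excluded here; 0% = plate median of DMSO wells and 100% = zero luminescence signal; higher percent means less beta-gal luminescence so fewer parasites.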 Particulars: T. cruzi beta-gal in NIH3T3, luminescence, 90 h; active compounds read high; concentration not given here. A digest of the protocol:
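Incubation – ≥90 h infection period, 3 h prior cell attachment · System – NIH/3T3 fibroblasts plus reporter T. cruzi · Doses – compound pinned at 50 nL/well, DMSO · Read-out basis – percent inhibition of parasite-derived β-gal signal · Signal – luminescent β-galactosidase signal after 60 min lysis · Also added – 5000 T. cruzi trypomastigotes/well · Medium – Low-serum DMEM with 2% FBS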
For `Cc1ccc(NC(=O)CSc2cccc3cccnc23)c(C)c1`, the inhibition is 26.2% (inactive).
The result for `CN(C)CCCN(C(=O)c1ccc(S(=O)(=O)N2CCCCCC2)cc1)c1nc2ccc(Br)cc2s1` reads 23.2% (inactive); that for `Cc1csc(NC(=O)c2ccc(C)s2)n1`, -14.9% (inactive).
Regarding `CCOc1cc(C(=O)O)ccc1OCCOc1ccccc1`, the inhibition is 3.5% (inactive).
On to `O=C(c1ccncc1)N1CCN(S(=O)(=O)c2cccc([N+](=O)[O-])c2)CC1`, for which the inhibition was 25.7% (inactive).
The result for `COCCCn1c(SCC(=O)Nc2oc(C)c3c(C)n[nH]c(=O)c23)nc2sc3c(c2c1=O)CCC3` reads 2.14% (inactive); that for `CCn1c(=N)n(CC(=O)c2cccc(OC)c2)c2ccccc21`, 7.38% (inactive); that for `Cc1ccc(C(C)(C)C)c(OCCCCN2CCCC2)c1`, 27.7% (inactive).
On to `COc1ccc(Cc2cc(-c3ccc(F)cc3)n[nH]c2=O)cc1`, for which the inhibition is -6.16% (inactive).
As for `COc1ccc(NC(=O)C(=O)NCC(c2ccco2)N2CCc3ccccc3C2)cc1` (stereo not drawn), the figure is 9.29% (inactive); as for `CN(CC(=O)Nc1ccccc1Cl)C(=O)c1ccccc1SCC(=O)N1CCCC1`, 2.13% (inactive).
As to `O=C(Nc1ccccc1Cl)Nc1cccc2cccnc12`, the inhibition was 3.14% (inactive).
As for `Cc1ccc(C(=O)c2c(NC(=O)c3ccncc3)sc3c2CCCC3)cc1`, the figure is 57.9% (active).
The result for `COCCCNC(NC(=O)c1ccc(OC)cc1)C(Cl)(Cl)Cl` (stereo not drawn) reads -20.9% (inactive).
As to `Cn1nc([N+](=O)[O-])nc1Sc1ccc(C(C)(C)C)cc1`, the inhibition is 27% (inactive).
Regarding `Cc1ccc(S(=O)(=O)N2CCN(C(=O)c3ccccc3-c3nc4ccccc4s3)CC2)c(C)c1`, the inhibition is -3.66% (inactive).
As for `N#Cc1cc([N+](=O)[O-])ccc1Oc1cccc(/C=N/NC(=O)c2ccc(Cl)cc2)c1`, the figure is 74.5% (active); as for `CCC(C)(C)n1nnnc1C(c1cccs1)N1CCN(Cc2ccccc2)CC1` (stereo not drawn), 5.19% (inactive); as for `S=C(NCc1ccc(Cl)cc1)NC1CCCCC1`, 10.1% (inactive).
Take `CC(=O)Nc1cccc(NC(=O)c2ccc3c(c2)CCN3S(C)(=O)=O)c1`: the inhibition is -5.53% (inactive).
As to `Cc1cc2c(C)nc(N/N=C/c3ccccc3)nc2o1`, the inhibition is 22.4% (inactive).
Take `Cc1cc(OCCCN2CCN(Cc3ccccc3)CC2)ccc1[N+](=O)[O-]`: the inhibition was 55.7% (active).
On to `Cc1ccccc1C(=O)NCC(c1ccco1)N1CCc2ccccc21` (stereo not drawn), for which the inhibition is 12% (inactive).
The result for `COc1ccc(CCNC(=O)C2CCCN(Cc3nc(-c4cccc(Cl)c4)oc3C)C2)cc1OC` (stereo not drawn) reads 61.6% (active); that for `Cc1cccc(NC(=O)c2cc([N+](=O)[O-])ccc2N2CCN(C)CC2)c1`, 2.53% (inactive); that for `CC(C)CCN1CCN(Cc2cn[nH]c2C2CCCCC2)CC1CCO` (stereo not drawn), 24.3% (inactive).
Take `O=[N+]([O-])c1cc(S(=O)(=O)Nc2cccc(Cl)c2)ccc1N=Nc1c(O)[nH]c2ccccc12`: the inhibition is 61.7% (active).
For `Cc1cc(C(=O)CCl)c(C)n1CC1COc2ccccc2O1` (stereo not drawn), the inhibition was 60.4% (active).
The result for `CCOC(=O)C1(CCOC)CCN(Cc2cc3ccccc3s2)CC1` reads 6.96% (inactive); that for `CCCCCCc1cc2cc(-c3nnc(-c4ccccc4)o3)c(=O)oc2cc1O`, 0.529% (inactive).
Regarding `CC(Nc1nc(N2CCCC2)nc2ccccc12)c1ccccc1` (stereo not drawn), the inhibition was 58.1% (active).
Turning to `NC(=S)Nc1c(Cl)cccc1Cl`, the inhibition was -4.22% (inactive).
The result for `O=C(CSc1ccc(-c2ccc(Br)cc2)nn1)NCC1CCCO1` (stereo not drawn) reads -13.2% (inactive).
As to `CSCCC(NC(=O)COc1ccccc1)C(=O)OCCOc1ccc(F)cc1` (stereo not drawn), the inhibition was -11.5% (inactive).
For the compound `Cc1ncc(CO)c(/C=N/NC(=O)c2cccc(S(=O)(=O)N3CCCC3)c2)c1O`, the inhibition was -9.29% (inactive).
Turning to `COc1ccc(S(=O)(=O)N(CC(=O)N/N=C/c2ccccc2C(=O)O)c2ccccc2OC)cc1`, the inhibition is 20.6% (inactive).
As for `N#CCN(C(=O)COC(=O)C1CC2CCCC(C1)C2=O)c1ccccc1` (stereo not drawn), the figure is -10.6% (inactive).
As for `COc1ccccc1CN(C)C(=O)c1cc2ccccc2o1`, the figure is 0.505% (inactive); as for `Cc1c(NC(=O)CSc2cccc3cccnc23)c(=O)n(-c2ccccc2)n1C`, 67.7% (active); as for `COc1ccc(CCNC(=O)COC(=O)/C=C/c2cccs2)cc1OC`, -3.17% (inactive).
Take `Cc1cc(C)c2[nH]c(=O)c(CN(Cc3ccccc3)C(=S)NCCCN(C)C)cc2c1`: the inhibition is 59.1% (active).
In the case of `O=C(NCCc1csc(-c2ccccc2)n1)c1ccccc1F`, the inhibition is 66.1% (active).
Take `CSc1nc2ccccc2cc1/C=C(\C#N)c1ccc(Cl)cc1Cl`: the inhibition was 4.89% (inactive).
As to `CCCCCOc1ccc(CSC2=NCCN2)cc1[N+](=O)[O-]`, the inhibition is 59.6% (active).
For the compound `O=C(COc1ccc(Cl)cc1)NCCS(=O)(=O)N1CCN(c2ccc(F)cc2)CC1`, the inhibition is 11.2% (inactive).
As for `Cc1ccc(S(=O)(=O)NCCN2CCOCC2)cc1C`, the figure is 1.47% (inactive); as for `Cc1nc2ccccc2n1CC(=O)N/N=C/c1cccnc1`, -15.1% (inactive); as for `O=C(Nc1ccc(C(=O)O)cc1)/C(=C\c1ccccc1)NC(=O)c1ccc(Br)cc1`, -8.09% (inactive).
As for `O=C(Nc1ccc2ccccc2c1)Nc1ccc2snnc2c1`, the figure is 57.6% (active).
In the case of `CCn1c(-c2cc(OC)ccc2OC)csc1=Nc1c(C)n(C)n(-c2ccccc2)c1=O`, the inhibition was 13.7% (inactive).
For `COc1c(C(=O)N2CCCC2)ccc2ccccc12`, the inhibition is -11.3% (inactive).
Regarding `COC(=O)c1ccc(SCc2ccccc2)nc1`, the inhibition is -10.6% (inactive).
`CCC(C)N(C(=O)Cn1nc(C)c([N+](=O)[O-])c1C)C1CCS(=O)(=O)C1` (stereo not drawn): the inhibition was -2.7% (inactive).
Consider `COc1c(C)c2c(c(O)c1C/C=C(\C)CCC(=O)O)C(=O)OC2`, for which the inhibition is 62.2% (active).
In the case of `NC(=O)Cc1nc2scc(-c3ccc(Cl)cc3)c2c(=O)[nH]1`, the inhibition was -9.75% (inactive).
Regarding `COc1ccc(CNC(=O)CNC(=O)c2sc3ccccc3c2Cl)cc1OC`, the inhibition is 13.1% (inactive).
The result for `O=C(NCC(c1ccco1)N1CCc2ccccc21)c1cccc(F)c1` (stereo not drawn) reads -6.59% (inactive); that for `CN=c1scc(-c2cc(OC)ccc2OC)n1/N=C/c1c(C)[nH]c2ccccc12`, 73.4% (active).
Regarding `CC(=O)c1ccc(S(=O)(=O)N2CCN(C(=O)/C=C/c3ccc4ccccc4n3)CC2)cc1`, the inhibition is 20.6% (inactive).
The result for `COc1ccc2oc(=O)cc(CN3CCOCC3)c2c1` reads -6.42% (inactive); that for `Cn1ccc(=Nc2ccc(NC(=O)c3ccc(N=c4ccn(C)c5ccc([N+](=O)[O-])cc45)cc3)cc2)cc1`, 33.3% (inactive); that for `Cc1ccc(-c2nnc(SCC(=O)N/N=C/c3cccs3)n2-c2ccc(C)cc2)cc1`, 12.8% (inactive).
For the compound `COc1cc(NC(=O)CSc2ccc(-c3cccnc3)nn2)cc(OC)c1`, the inhibition was 1.76% (inactive).

For the origin of these results see PubChem BioAssay AID1885 (Broad Institute, 2009).
